# Active and inactive are the calls of the source.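 Rule for the calls, unless noted: active = inhibition of the reporter signal at or above 50%; inactive = inhibition below 50%.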
# Experiments:
# [1] = inhibitors of TNFa-induced NFkB p65 translocation, primary screen, imaging, HUVEC, MLSMR starter and 10KST1 sets (AID 438;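 active = inhibition above 20% together with a positive visual image hit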;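 note: compound added about 3h40 before a 20 min TNFalpha stimulation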;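 for inhibition: signal is the nuclear over cytoplasmic p65 intensity ratio per well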); conditions: HUVEC TNFa-induced p65 nuclear translocation; cell count: measured here: nuclei count (cytotoxicity indicator), at 2.08 µM; inhibition: at 2 µM, stronger effect = higher value, 0% TNFa-plus-vehicle, 100% no-TNFa wells
# [2] = inhibitors of mutant huntingtin aggregation, primary screen, imaging, exon1htt(103Q)mCFP cells, high-content imaging (AID 483;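 active = visual image review flags a hit and inhibition of aggregation exceeds 20%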;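 note: compound exposure lasted 3 days before fixation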;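 for nuclei count: percent of the per-plate median nuclei count of sample wells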); conditions: exon1htt(103Q)mCFP cell line, aggregate imaging, at 2 µM; inhibition of aggregation: stronger effect = higher value; nuclei count: measured here: cell count, toxicity
# [3] = inhibitors of E-selectin induction by TNFa, primary screen, imaging, HUVEC, immunofluorescence, MLSMR starter and 10KST1 sets (AID 487;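 active = visually confirmed hit in the image check and inhibition above 20%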;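 for inhibition: signal is fraction of cell area covered by stained E-selectin grains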;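 for nuclei count: 100% = median nuclei count of all wells on the same plate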); conditions: HUVEC TNFalpha-induced E-selectin immunofluorescence imaging, at 2 µM; inhibition: stronger effect = higher value; nuclei count: measured here: cell number, toxicity
# [4] = target: Voltage-gated potassium channel subunit beta-2 (Rattus norvegicus) (UniProt P62483); test: KvBeta enzyme negative modulators, primary screen, biochemical, NADPH fluorescence (AID 622;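 active = fluorescence slope higher than the sample average by over 3 SD, cut at about -0.22 in these data, passing the limit was not always enough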;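 note: slope of raw intensity against log time taken from 70 to 1610 s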); conditions: recombinant KvBeta, 4-cyanobenzaldehyde reduction, at 10 µM, stronger effect = higher value
# Voltage-gated potassium channel subunit beta-2 (Rattus norvegicus), sequence (P62483 whole entry, looked up): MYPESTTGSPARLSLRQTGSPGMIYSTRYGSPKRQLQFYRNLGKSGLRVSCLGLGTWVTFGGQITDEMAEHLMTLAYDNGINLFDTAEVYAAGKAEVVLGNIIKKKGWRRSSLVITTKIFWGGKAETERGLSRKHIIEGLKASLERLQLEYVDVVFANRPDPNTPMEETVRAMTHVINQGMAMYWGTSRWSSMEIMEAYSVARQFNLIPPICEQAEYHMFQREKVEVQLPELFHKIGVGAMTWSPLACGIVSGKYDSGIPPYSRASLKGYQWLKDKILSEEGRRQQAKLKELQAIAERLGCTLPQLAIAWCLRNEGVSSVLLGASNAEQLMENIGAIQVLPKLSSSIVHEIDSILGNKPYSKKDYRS
# [5] = target: Voltage-gated potassium channel subunit beta-2 (Rattus norvegicus) (UniProt P62483); test: KvBeta positive modulators, primary screen, biochemical, NADPH fluorescence (AID 623;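 active = NADPH fluorescence slope more negative than the mean of all samples by about 3 SD, 99.7% confidence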;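 note: fluorescence intensity change per second fitted from 20 to 320 s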); conditions: Recombinant KvBeta, NADPH fluorescence decrease slope, 10 min; at 10 µM; stronger effect = lower value
# [6] = target: Muscarinic acetylcholine receptor M4 (Homo sapiens) (UniProt P08173); test: compounds altering M4/GIRK thallium flux, either direction, primary screen, M4 allosteric agonist project, cell-based, HEK293 M4/GIRK, BTC-AM (AID 625;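 active = fluorescence slope after compound addition differing from the mean of all tested samples at 99.7% confidence, mostly higher but some lower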;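 note: thallium influx through GIRK channels coupled to M4 in HEK293 cells with BTC-AM dye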); conditions: at 10 µM, actives lie on both sides
# Muscarinic acetylcholine receptor M4 (Homo sapiens), sequence (P08173 whole entry, looked up): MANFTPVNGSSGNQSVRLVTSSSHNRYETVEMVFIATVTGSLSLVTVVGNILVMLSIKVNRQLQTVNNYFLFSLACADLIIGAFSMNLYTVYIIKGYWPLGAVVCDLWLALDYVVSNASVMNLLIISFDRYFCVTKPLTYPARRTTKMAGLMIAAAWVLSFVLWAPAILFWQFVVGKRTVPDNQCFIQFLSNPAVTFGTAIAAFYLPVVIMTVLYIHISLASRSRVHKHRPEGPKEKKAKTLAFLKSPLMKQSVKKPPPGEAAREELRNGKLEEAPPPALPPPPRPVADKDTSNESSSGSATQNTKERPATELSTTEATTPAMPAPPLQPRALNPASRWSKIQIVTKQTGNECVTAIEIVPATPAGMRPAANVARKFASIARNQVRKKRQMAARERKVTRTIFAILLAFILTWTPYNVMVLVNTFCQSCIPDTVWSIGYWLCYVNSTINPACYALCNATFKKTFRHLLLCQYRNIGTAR
# In short: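 Assay system: HEK293 cells with M4 receptor and GIRK channels / Controls: carbachol and DMSO controls / Schedule: 1 h dye loading, 2 min kinetic read / Technique: kinetic fluorescence with BTC-AM dye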
# [7] = inhibitors of Sendai virus-induced IRF3 signaling, primary screen, TLR/RLR signaling modifier project, cell-based, Sendai virus stimulus, luciferase, 10K MLSCN set (AID 602276;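 active = inhibition at or above 50% at 10 µM; inactive = inhibition below 50%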;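 note: firefly luciferase from ISG56 promoter only with Renilla not read in this screen; 0% = Sendai virus plus DMSO and 100% = medium plus DMSO without virus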); conditions: HEK293 RL24 IRF3 luciferase reporter, at 10 µM, stronger effect = higher value
# [8] = inhibitors of poly I:C-induced TLR3 signaling, primary screen, cell-based, poly I:C stimulus, luciferase, 10K MLSCN set (AID 602277); conditions: HEK293-TLR3 RL24 IRF3 luciferase reporter, at 10 µM, stronger effect = higher value
SMILES,cell count [1],inhibition [1],inhibition of aggregation [2],nuclei count [2] [%],inhibition [3],nuclei count [3] [%],fluorescence slope [4],NADPH fluorescence slope [5],fluorescence slope [6],inhibition [7],inhibition [8]
O=C(CS(=O)(=O)Cc1ccccc1)N1CCc2ccccc2C1,753,-0.7% (inactive),13.8% (inactive),97.8,-110% (inactive),124,-0.529 (inactive),-4.4e-05 (inactive),0.00542 (inactive),-17.6% (inactive),-31.5% (inactive)
CC(C)CCNC(=O)CCNS(=O)(=O)c1ccc(Cl)cc1,538,-19.2% (inactive),1.9% (inactive),79.8,-36.9% (inactive),91.3,-0.566 (inactive),-1.2e-05 (inactive),0.00577 (inactive),22.9% (inactive),25.9% (inactive)
CCOc1ccccc1-c1nc(-c2ccc(NC(=O)Cc3ccccc3OC)cc2)no1,484,-5% (inactive),-2.4% (inactive),87.4,-54.6% (inactive),111,-0.527 (inactive),-3.1e-05 (inactive),0.0078 (inactive),-18.2% (inactive),-34.8% (inactive)
CC(=O)C1=C(O)C(=O)N(Cc2cccnc2)C1c1ccccc1 (stereo unspecified),429,-2% (inactive),-8.8% (inactive),97.7,-58.9% (inactive),115,-0.537 (inactive),-2.4e-05 (inactive),0.00492 (inactive),6.76% (inactive),18.6% (inactive)
CSc1ccccc1NC(=O)CN(Cc1ccccc1)S(C)(=O)=O,768,-15.1% (inactive),-4.2% (inactive),115,-78.6% (inactive),103,-0.564 (inactive),-3.2e-05 (inactive),0.00609 (inactive),21.8% (inactive),19.7% (inactive)
COc1ccc(OC)c(NC(=O)CCN2CCN(c3ccccc3F)CC2)c1,529,10.1% (inactive),10.6% (inactive),81.2,-63.8% (inactive),101,-0.54 (inactive),-3.3e-05 (inactive),0.00417 (inactive),1.17% (inactive),0.616% (inactive)
CCCCOc1cccc(NC(=O)CSc2nccn2C)c1,397,2.5% (inactive),0.8% (inactive),96.8,6.2% (inactive),108,-0.318 (inactive),-3.3e-05 (inactive),0.00562 (inactive),-4.33% (inactive),-42.2% (inactive)
Cc1nc(SCC(=O)NCc2ccco2)c2c(C)c(C)sc2n1,709,-4% (inactive),15.2% (inactive),85.7,-4.2% (inactive),112,-0.558 (inactive),-3.9e-05 (inactive),0.00596 (inactive),17.4% (inactive),17.9% (inactive)
CCC1c2ccc(C)n2CCN1C(=O)Nc1ccccc1OC (stereo unspecified),551,-15.9% (inactive),0.1% (inactive),112,-63.1% (inactive),116,-0.402 (inactive),-6.4e-05 (inactive),0.00541 (inactive),3.56% (inactive),3.42% (inactive)
O=C(CSc1nnc(-c2cccnc2)o1)OC1CCCCC1,695,-3.9% (inactive),22.6% (inactive),95.8,-54.6% (inactive),126,-0.517 (inactive),3.9e-05 (inactive),0.0051 (inactive),15.3% (inactive),16.2% (inactive)
COc1cccc(OC)c1C(=O)Nc1ccc(CN2CCCCC2)cc1,640,-2.4% (inactive),-16.7% (inactive),71.4,-32.5% (inactive),98.8,-0.425 (inactive),-3.1e-06 (inactive),0.00659 (inactive),13.4% (inactive),23.2% (inactive)
COc1cc(OC)cc(C(=O)NCCN2CCOCC2)c1,633,-11.2% (inactive),-0.4% (inactive),94.3,-24.5% (inactive),108,-0.573 (inactive),1.5e-05 (inactive),0.00526 (inactive),7.36% (inactive),9.91% (inactive)
Cc1noc(C)c1S(=O)(=O)N1CCC(C(=O)N2CCN(Cc3ccc4c(c3)OCO4)CC2)CC1,721,-6.9% (inactive),8.9% (inactive),107,-40.5% (inactive),103,-0.498 (inactive),1.3e-06 (inactive),0.00556 (inactive),13.4% (inactive),17.8% (inactive)
NC1=NC(c2ccc(Br)cc2)n2c(nc3ccccc32)N1 (stereo unspecified),779,4.8% (inactive),-6.6% (inactive),105,-44.9% (inactive),106,-0.556 (inactive),-1.5e-06 (inactive),0.00498 (inactive),17.6% (inactive),25% (inactive)
O=C(CSc1nc2ccccc2c(=O)n1CCC(=O)N1CCCCC1)NCc1ccccc1,495,-7.5% (inactive),1% (inactive),103,16.9% (inactive),101,-0.507 (inactive),1.6e-05 (inactive),0.00538 (inactive),17.4% (inactive),24.1% (inactive)
CC(=O)N1C(=O)C2(C(C#N)=C(N)Oc3cc(C)oc(=O)c32)c2ccccc21 (stereo unspecified),438,3.8% (inactive),-2.1% (inactive),108,-54.5% (inactive),110,-0.511 (inactive),-0.00027 (inactive),0.00547 (inactive),-9.7% (inactive),-6.69% (inactive)
O=C1CC(c2ccc(S(=O)(=O)N3CCN(c4ccccc4)CC3)cc2)CN1 (stereo unspecified),426,0.3% (inactive),7.2% (inactive),102,75.6% (active),44.2,-0.289 (inactive),-4.6e-05 (inactive),0.00584 (inactive),5.45% (inactive),14.5% (inactive)
CCOC(=O)C1C(=O)OC(C)(C)C1C(C)C(=O)c1ccc(OC)cc1 (stereo unspecified),605,-6.4% (inactive),-4.2% (inactive),42.1,3.9% (inactive),92.7,-0.47 (inactive),3.2e-06 (inactive),0.00448 (inactive),21.2% (inactive),23.4% (inactive)
O=S(=O)(NCCc1ccncc1)c1cc(Br)ccc1F,231,1.9% (inactive),-9.7% (inactive),106,-46.9% (inactive),110,-0.626 (inactive),-1.6e-05 (inactive),0.00792 (inactive),24.5% (inactive),16.5% (inactive)
CCc1cc(C)cc(OCCNC(=O)c2ncn[nH]2)c1,473,3% (inactive),3.2% (inactive),93.5,31.1% (inactive),88.4,-0.592 (inactive),-1.9e-06 (inactive),0.00585 (inactive),12% (inactive),18.1% (inactive)
CCOc1nc2ccccc2nc1NS(=O)(=O)c1ccccc1,769,-4.2% (inactive),6.9% (inactive),126,-10% (inactive),132,-0.462 (inactive),-0.000234 (inactive),0.00417 (inactive),15.8% (inactive),20% (inactive)
C[C@H](NC(=O)Nc1cccc(C(F)(F)F)c1)C(=O)O,759,0.4% (inactive),14.4% (inactive),98,-1.7% (inactive),92.5,-0.547 (inactive),1.5e-05 (inactive),0.00427 (inactive),27.2% (inactive),22.6% (inactive)
O=C(O)c1ccc(-n2nc(C(F)(F)F)c3c2-c2ccoc2CC3)cc1,609,-5.9% (inactive),5.8% (inactive),96.1,-24.4% (inactive),90.9,-0.492 (inactive),2.6e-05 (inactive),0.00488 (inactive),3.92% (inactive),-5.27% (inactive)
Cc1c(C(=O)O)sc2nc3n(c(=O)c12)CCC(C)CC3 (stereo unspecified),621,-10.5% (inactive),-7.7% (inactive),113,-29.1% (inactive),110,-0.442 (inactive),6.7e-05 (inactive),0.00587 (inactive),6.81% (inactive),11.1% (inactive)
COc1ccccc1NC(=O)N(Cc1ccccc1)c1ccccn1,756,3.2% (inactive),-5.9% (inactive),93.7,19.9% (inactive),114,-0.581 (inactive),-7e-05 (inactive),0.00744 (inactive),-7.55% (inactive),-38.8% (inactive)
COc1ccc(N2CCN(c3ncnc4c3cnn4-c3ccc(C)cc3C)CC2)cc1,683,-10.9% (inactive),-20.3% (inactive),117,-33.1% (inactive),98,-0.558 (inactive),-4.3e-05 (inactive),0.00551 (inactive),5.2% (inactive),-20.2% (inactive)

# — PubChem BioAssay
